Screening results as filed in PubChem BioAssay.
Many of the other results were omitted from the sample, so hits are more common in it than they were.
A1 apoptosis 2: compounds inhibiting A1, read as caspase activation | caspase activation, % (no concentration beside the values) | MEF A1-2A-BIM cells, caspase-Glo luminescence, 3 h; percent of clofoctol response, DMSO zero | 24,000 tested, under 10 active; in the data active = caspase activation above about 5.9%
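Evaluation: Caspase-3/7 activity from luminescence increase | Assay system: A1-2A-BIM mouse embryonic fibroblasts | Quantity: 2500 MEF cells/well | Medium: RPMI-1640 plus 10% FBS | Detection: Caspase-Glo 3/7 luminescence, 1 h at room temperature | Dosing: 50 nL compound per well, pinned | Timing: Cells settled overnight, compound exposure 3 h at 37 °C, 5% CO2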
INS-1E ATP HTS: rescue of cytokine-induced death in INS-1E beta cells; INS-1E cytokine-induced death, ATP luminescence, 48 h; normalised: neutral wells 0, positive control 100; protection from cytokine-induced ATP loss, % at 10 µM; actives 0.1% (n = 20,000); AID 488910;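 active = mean replicate protection from cytokine-induced ATP loss at least 50% and at least 75% of replicates each reaching 50%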
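assay system = INS-1E rat insulinoma cells | amount = 8000 cells per well | medium = phenol-red-free RPMI with 5% fetal bovine serum | doses = one compound concentration, pin transfer | timing = 48 h cytokine plus compound treatment, 10 min reagent incubation | also added = IL-1β, TNF-α and IFN-γ cytokine mix | signal = CellTiter-Glo luminescence measuring cellular ATP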
T cruzi intra: blocks T. cruzi growth inside host cells | intracellular Trypanosoma cruzi in host cells, plate reader | activity score (inhibition), % at 5.01 µM | actives 4.9% (n = 22,000) | AID 651903; in the data active = activity score above about 55%;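 also: parasites and compound incubated about four days before reading; 0% = median of neutral control wells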
An asterisk follows results filed as active.

Screening O=C(N/N=C/c1ccc2c(c1)OCCO2)c1ccccc1O returned A1 apoptosis 2 -9, INS-1E ATP HTS -18 and T cruzi intra -14.
`C[C@@H]1CN([C@H](C)CO)C(=O)Cc2cc(NC(=O)Cc3cn(C)c4ccccc34)ccc2O[C@@H]1CN(C)Cc1ccc(Oc2ccccc2)cc1` gave A1 apoptosis 2 1, INS-1E ATP HTS -55 and T cruzi intra 65*.
C[C@@H]1CN([C@@H](C)CO)C(=O)c2cc(NC(=O)CCC(F)(F)F)ccc2O[C@@H](C)CCCCO[C@H]1CN(C)Cc1ccc(Cl)c(Cl)c1 was read as A1 apoptosis 2 0.
`COc1ccc(NC(=O)Nc2ccc3c(c2)CC(=O)N([C@@H](C)CO)C[C@H](C)[C@@H](CN(C)Cc2ccc(C(=O)Nc4ccccc4N)cc2)O3)cc1` gave A1 apoptosis 2 -1, INS-1E ATP HTS -6 and T cruzi intra 63*.
COc1ccc(COC[C@]23NC(=S)N[C@H](c4ccccc4O2)[C@H]3CO[Si](C)(C)C(C)(C)C)cc1 was read as A1 apoptosis 2 1.
C[C@@H]1CN([C@H](C)CO)C(=O)Cc2cc(NC(=O)Nc3ccc(F)cc3)ccc2O[C@@H]1CN(C)CC1CC1 was read as A1 apoptosis 2 0.
For O=C(NO)c1ccc(C(=O)N/N=C/c2ccc3ccccc3c2O)cc1 the results were A1 apoptosis 2 0, INS-1E ATP HTS -62 and T cruzi intra 14.
For C[C@@H]1CCCCO[C@@H](CN(C)Cc2ccc(C(F)(F)F)cc2)[C@@H](C)CN([C@H](C)CO)C(=O)c2cc(NC(=O)Cc3ccccc3)ccc2O1 the results were INS-1E ATP HTS -15 and T cruzi intra 63*.
C[C@H](CO)N1C[C@H](C)[C@@H](CN(C)Cc2ccc3c(c2)OCO3)Oc2c(NC(=O)CCCCCC(=O)Nc3ccccc3N)cccc2C1=O was read as A1 apoptosis 2 0, INS-1E ATP HTS 12 and T cruzi intra 73*.
C[C@H](CO)N1C[C@H](C)[C@@H](CN(C)Cc2ccc(Cl)c(Cl)c2)Oc2c(NC(=O)c3ccncc3)cccc2C1=O was read as A1 apoptosis 2 1, INS-1E ATP HTS -14 and T cruzi intra 78*.
For C[C@H]1CN([C@@H](C)CO)C(=O)c2cc(N(C)C)ccc2O[C@H]1CN(C)Cc1ccc(-c2ccccc2)cc1 the results were INS-1E ATP HTS -2 and T cruzi intra 35.
`Cc1ccsc1/C=N/NC(=O)CCCCCCC(=O)Nc1ccccc1O` gave A1 apoptosis 2 1, INS-1E ATP HTS 8 and T cruzi intra 0.
O=C(N/N=C/c1cccc(Br)c1)c1ccccn1 was read as A1 apoptosis 2 -3, INS-1E ATP HTS -1 and T cruzi intra -6.
O=C(CCCCCCC(=O)Nc1ccccc1O)N/N=C/c1ccccc1 was read as A1 apoptosis 2 0.
Screening C[C@@H]1CN([C@H](C)CO)C(=O)c2cccc(NC(=O)C3CCCCC3)c2O[C@@H]1CN(C)Cc1ccc(Oc2ccccc2)cc1 returned A1 apoptosis 2 -1, INS-1E ATP HTS -34 and T cruzi intra 27.
`C[C@@H]1CN([C@H](C)CO)C(=O)Cc2cc(NC(=O)Nc3ccc(C(F)(F)F)cc3)ccc2O[C@H]1CN(C)Cc1ccc(Oc2ccccc2)cc1` gave A1 apoptosis 2 0, INS-1E ATP HTS -16 and T cruzi intra 62*.
C[C@H]1CN([C@@H](C)CO)C(=O)c2cccc(NC(=O)c3ccncc3)c2O[C@H]1CN(C)Cc1ccc(C(F)(F)F)cc1 was read as A1 apoptosis 2 0, INS-1E ATP HTS 2 and T cruzi intra 84*.
`C[C@@H]1CN([C@@H](C)CO)C(=O)c2cc(NC(=O)CCCCCC(=O)Nc3ccccc3N)ccc2O[C@@H]1CN(C)Cc1ccc2c(c1)OCO2` gave A1 apoptosis 2 1, INS-1E ATP HTS -1 and T cruzi intra -7.
`C[C@@H]1CN([C@H](C)CO)C(=O)Cc2cc(NC(=O)Nc3ccc(C(F)(F)F)cc3)ccc2O[C@H]1CN(C)S(=O)(=O)c1ccc(Cl)cc1` gave INS-1E ATP HTS -62 and T cruzi intra 33.
`COc1cc(/C=N/NC(=O)CCCCCC(=O)Nc2ccccc2O)c(Br)cc1O` gave INS-1E ATP HTS 16 and T cruzi intra 9.
`C[C@@H]1CN([C@@H](C)CO)C(=O)c2cccc(NC(=O)c3cnccn3)c2O[C@@H]1CN(C)Cc1ccc(Oc2ccccc2)cc1` gave A1 apoptosis 2 0, INS-1E ATP HTS -28 and T cruzi intra 1.
For COc1ccc(NC(=O)Nc2ccc3c(c2)CC(=O)N([C@@H](C)CO)C[C@H](C)[C@H](CN(C)Cc2ccc(C(F)(F)F)cc2)O3)cc1 the results were A1 apoptosis 2 -1, INS-1E ATP HTS -2 and T cruzi intra 2.
`C[C@@H]1CN([C@H](C)CO)C(=O)CCCn2nncc2CO[C@@H]1CN(C)S(=O)(=O)c1ccc(Oc2ccccc2)cc1` gave A1 apoptosis 2 1, INS-1E ATP HTS -2 and T cruzi intra 26.
Cc1ccc(S(=O)(=O)N(C)C[C@H]2Oc3ccc(NS(=O)(=O)c4ccc(F)cc4)cc3CC(=O)N([C@H](C)CO)C[C@@H]2C)cc1 was read as A1 apoptosis 2 -1.
Screening CC(C)=CCC[C@@H](C)C/C=N/NC(=O)CCCCCCC(=O)Nc1ccccc1O returned A1 apoptosis 2 0, INS-1E ATP HTS 4 and T cruzi intra 0.
C[C@@H]1CN([C@H](C)CO)C(=O)Cc2cc(NC(=O)Nc3cccc4ccccc34)ccc2O[C@@H]1CN(C)Cc1ccc(Cl)c(Cl)c1 was read as INS-1E ATP HTS -22 and T cruzi intra 68*.
Screening C[C@H]1CN([C@@H](C)CO)C(=O)Cc2cc(NS(=O)(=O)c3ccc(F)cc3)ccc2O[C@H]1CN(C)Cc1ccc(Cl)c(Cl)c1 returned INS-1E ATP HTS -15 and T cruzi intra 40.
C[C@H]1CN([C@@H](C)CO)C(=O)c2cccc(NC(=O)CCCCCC(=O)Nc3ccccc3N)c2O[C@@H]1CN(C)Cc1ccc(-c2ccccc2)cc1 was read as A1 apoptosis 2 1, INS-1E ATP HTS -13 and T cruzi intra 67*.
O=C(CCCCCCC(=O)Nc1ccccc1O)N/N=C/c1cc(Br)ccc1O was read as A1 apoptosis 2 -2, INS-1E ATP HTS -11 and T cruzi intra 35.
O=C(O)CCCCCC(=O)N/N=C/c1ccc(CO)o1 was read as INS-1E ATP HTS -1 and T cruzi intra -20.
Screening O=C(NO)c1ccc(C(=O)N/N=C/c2ccc(O)cc2Br)cc1 returned A1 apoptosis 2 -3, INS-1E ATP HTS 12 and T cruzi intra -14.
`C[C@H](CO)N1C[C@H](C)[C@H](CN(C)Cc2ccc(Cl)c(Cl)c2)Oc2ccc(NC(=O)Cc3cn(C)c4ccccc34)cc2CC1=O` gave A1 apoptosis 2 0, INS-1E ATP HTS -24 and T cruzi intra 54.
For C[C@H]1CN([C@@H](C)CO)C(=O)Cc2cc(NC(=O)Cc3cn(C)c4ccccc34)ccc2O[C@@H]1CN(C)Cc1ccc(-c2ccccc2)cc1 the results were INS-1E ATP HTS -25 and T cruzi intra 74*.
`C[C@@H]1CN([C@H](C)CO)C(=O)c2cc(N(C)C)ccc2O[C@@H]1CN(C)Cc1ccc(Cl)c(Cl)c1` gave A1 apoptosis 2 -1, INS-1E ATP HTS -6 and T cruzi intra 21.
C[C@@H]1CCCCO[C@H](CN(C)CC2CCCCC2)[C@@H](C)CN([C@H](C)CO)C(=O)c2cc(NC(=O)Nc3ccc(C(F)(F)F)cc3)ccc2O1 was read as A1 apoptosis 2 1, INS-1E ATP HTS -59 and T cruzi intra 70*.
For Cc1noc(C)c1S(=O)(=O)Nc1ccc2c(c1)CC(=O)N([C@H](C)CO)C[C@@H](C)[C@H](CN(C)Cc1ccc(C(=O)Nc3ccccc3N)cc1)O2 the results were A1 apoptosis 2 -1, INS-1E ATP HTS -2 and T cruzi intra 28.
Screening C[C@H]1CN([C@@H](C)CO)C(=O)c2cc(NS(=O)(=O)c3ccc(Cl)cc3)ccc2O[C@H]1CN(C)Cc1ccc(Cl)c(Cl)c1 returned A1 apoptosis 2 0.
